Measurements of several laboratories.
Compare with care: the assays were run in different laboratories.
Cell line: MCF7
Effect on: cell growth or viability

| SMILES | test | conditions | GI50 [nM] |
| --- | --- | --- | --- |
| COc1cc2c(OC)nc3c4cc5c(cc4cc(OCCCN4CCC(N6CCCCC6)CC4)c3c2cc1OC)OCO5 | MTT | 72 h | 1500 |
| COc1cc2c(Nc3ccc(Br)cc3F)ncnc2cc1OCC1CCN(C)CC1 | MTT | 72 h | 250 |
| COc1cc(-c2ccc(-c3ccc(C(=N)N)nc3)s2)cc(OC)c1OC | SRB | – | 1300 |
| COc1ccc(C(=O)/C=C/c2cccc(Cl)c2Cl)cc1S(N)(=O)=O | SRB | 48 h | 3200 |
| COc1cc2c(OC)nc3c4cc5c(cc4cc(OCCN(C)C)c3c2cc1OC)OCO5 | MTT | 72 h | > 100000 |
| COc1ccc(C(=O)/C=C/c2cc3c(cc2Br)OCO3)cc1S(N)(=O)=O | SRB | 48 h | 3800 |
| COc1ccc(-c2ccc(-c3ccc(C(=N)N)nc3)s2)cc1 | SRB | – | 1740 |
| COc1cc(C(CC(=O)c2ccc(C)cc2)NCCc2ccc(O)c(O)c2)ccc1O (stereo not drawn) | MTT | – | 5200 |
| COc1ccc(C(=O)/C=C/c2cccc3ccccc23)cc1S(N)(=O)=O | SRB | 48 h | 2100 |
| COc1cc2c(OC)nc3c4cc5c(cc4cc(OCCCN4CCCC4)c3c2cc1OC)OCO5 | MTT | 72 h | 8600 |
| COc1cc(C(CC(=O)c2ccc(Cl)cc2)NCCc2ccc(O)c(O)c2)ccc1O (stereo not drawn) | MTT | – | 1090 |
| COc1ccc(C(=O)/C=C/c2cccc(Cl)c2)cc1S(N)(=O)=O | SRB | 48 h | 2000 |
| COc1cc(C(CC(=O)c2ccc(C(C)(C)C)cc2)NCCc2ccc(O)c(O)c2)ccc1O (stereo not drawn) | MTT | – | 2600 |
| Cc1ccc(C)c(COc2cc(NC(=O)c3ccc4c(c3)OCO4)ccc2N(C)S(C)(=O)=O)c1 | SRB | 48 h | 120 |
| COc1cc(C(CC(=O)c2ccc([N+](=O)[O-])cc2)NCCc2ccc(O)c(O)c2)ccc1O (stereo not drawn) | MTT | – | 160 |
| COc1ccc(C(=O)/C=C/c2ccc(Cl)c(Cl)c2)cc1S(N)(=O)=O | SRB | 48 h | 1100 |
| COc1cc2c(OC)nc3c4cc5c(cc4cc(OCCN4CCCC4)c3c2cc1OC)OCO5 | MTT | 72 h | ≥ 100000 |
| CN1CCN(c2ccc(Nc3ncc4cc(C#N)c(=O)n(C5CCCC5)c4n3)cc2)CC1 | resazurin | 96 h | 150 |
